Activity calls are given as the source filed them. The rule behind the calls is not given here.
Experiments:
[1] = system: CCRF-CEM; experiment: Antiproliferative activity against vincristine-resistant human CEM cells assessed as reduction in cell viability measured after 48 hrs by Celltiter-blue cell viability assay; format: functional, cell-based
In short: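 VCR-R CEM cells (RPMI 1640, 10% FCS), 0.02 × 10^6 per well, rested 4 h (metabolic activity at this point taken as zero value), then exposed to compounds for 48 h; CellTiter-Blue added 2 h before end, fluorescence at 590 nm. IC50 by nonlinear regression; single-concentration proliferation read at 10 μM.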

[2] = system: HepaRG; experiment: Cytotoxicity against human HepaRG cells assessed as reduction in cell viability at 20 uM measured after 24 hrs by Celltiter-blue cell viability assay; format: cell-based
In short: (§1)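 Differentiated HepaRG cells (Maintenance/Metabolism medium) exposed 24 h to 10 or 20 μM compound; viability by CellTiter-Blue, normalized to vehicle control. Means ± SEM of three independent experiments.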

[3] = system: HepaRG; experiment: Cytotoxicity against human HepaRG cells assessed as reduction in cell viability at 10 uM measured after 24 hrs by Celltiter-blue cell viability assay; format: cell-based; in short: as §1
[4] = system: HepG2; experiment: Inhibition of AKT phosphorylation at Ser473 residue in human HepG2 cells at 5 uM measured after 24 hrs by Western blot analysis; format: cell-based
In short: (§2)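 HepG2, 0.5 × 10^6 per well, adhered overnight, then DMSO or 5 μM compound; RIPA lysates immunoblotted by SDS-PAGE/PVDF with chemiluminescent detection.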

[5] = system: CCRF-CEM; experiment: Effect on Bcl-XL expression in vincristine-resistant human CEM cells at 5 uM measured after 24 hrs by Western blot analysis; format: functional, cell-based
In short: (§3)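 VCR-R CEM cells, 2 × 10^6 per well, seeded 4 h before 5 μM compound or DMSO for 24 h; RIPA lysis, SDS-PAGE, PVDF blotting, chemiluminescence. Probed for p-Akt (Ser473), total Akt, PARP, Bcl-xL, Mcl-1; stain-free total protein as loading control.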

[6] = system: CEM; experiment: Inhibition of P-gp in vincristine-resistant human CEM cells assessed as potentiation of vincristine-induced apoptosis 1 uM measured after 48 hrs by propidium iodide staining based flow cytometry; format: cell-based
In short: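 VCR-R CEM, 0.125 × 10^6 per well, rested 4 h, then incubated 48 h with increasing vincristine with or without 1 μM compound; apoptosis by propidium iodide staining and flow cytometry. Three independent experiments.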

[7] = system: CCRF-CEM; experiment: Effect on MCL1 expression in vincristine-resistant human CEM cells at 5 uM measured after 24 hrs by Western blot analysis; format: functional, cell-based; in short: as §3
[8] = system: CCRF-CEM; experiment: Induction of mitochondrial membrane disruption in vincristine-resistant human CEM cells at 5 uM measured after 24 hrs by JC-1 dye based flow cytometric analysis; format: functional, cell-based
In short: (§4)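 Cells (HepG2 adhered overnight; VCR-R CEM seeded 4 h before) treated with DMSO or 5 μM for 24 h; JC-1 (1 μg/mL) 1 h before harvest, PBS wash, flow cytometry; green shift read as loss of ΔΨm. CCCP (100 μM, 1 h) positive control; elacridar (5 μM) present for CEM staining.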

[9] = system: HepG2; experiment: Cytotoxicity against human HepG2 cells overexpressing EGFP-CYP3A4 assessed as reduction in cell viability at 15 uM measured after 24 hrs by propidium iodide staining based flow cytometry; format: functional
In short: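 HepG2 stably transfected (G418 0.5 mg/mL, four weeks; plasmid confirmed by PCR) with pcDNA3-CYP3A4-EGFP or empty vector, 0.1 × 10^6 per well, adhered overnight; 15 μM compound 24 h. Propidium iodide staining and flow cytometry; specific cell death relative to control. Three independent experiments.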

[10] = system: HepG2; experiment: Induction of mitochondrial membrane disruption in human HepG2 cells at 5 uM measured after 24 hrs by JC-1 dye based flow cytometric analysis; format: functional, cell-based; in short: as §4
[11] = system: CEM; experiment: Effect on AKT phosphorylation at Ser473 residue in vincristine-resistant human CEM cells at 5 uM measured after 24 hrs by Western blot analysis; format: cell-based; in short: as §3
[12] = system: HepG2; experiment: Induction of apoptosis in human HepG2 cells assessed as increase in PARP cleavage at 5 uM measured after 24 hrs by Western blot analysis; format: functional, cell-based; in short: as §2
[13] = system: CCRF-CEM; experiment: Induction of apoptosis in vincristine-resistant human CEM cells assessed as increase in PARP cleavage at 5 uM measured after 24 hrs by Western blot analysis; format: functional, cell-based; in short: as §3
[14] = system: CEM; experiment: Inhibition of P-gp in vincristine-resistant human CEM cells at 0.1 to 1 uM using calcein-AM as substrate preincubated for 30 mins followed by compound washout and subsequent substrate addition measured after 60 mins by flow cytometric analysis; format: cell-based; settings: dose 0.1-1 µM
[15] = system: CCRF-CEM; experiment: Effect on P-gp expression in vincristine-resistant human CEM cells at 1 uM measured after 1.5 hrs by immunostaining based flow cytometry; format: functional, cell-based
In short: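 VCR-R CEM, 2 × 10^4 cells, 1 μM compound 1.5 h at 37 °C; washed in ice-cold 1% BSA/PBS, stained 30 min at 4 °C in dark with FITC anti-human P-gp, isotype control for background; flow cytometry, gMFI normalized to DMSO. Three independent experiments.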

[16] = system: HepG2; experiment: Induction of apoptosis in human HepG2 cells assessed as reduction in Bcl-xl expression at 5 uM measured after 24 hrs by Western blot analysis; format: functional, cell-based; in short: as §2
[17] = system: HepG2; experiment: Induction of apoptosis in human HepG2 cells assessed as reduction in Mcl-1 expression at 5 uM measured after 24 hrs by Western blot analysis; format: functional, cell-based; in short: as §2

SMILES | IC50 [1] | Activity [2] | Activity [3] | inhibition [4] | Activity [5] | inhibition [6] | Activity [7] | Activity [8] | Activity [9] | Activity [10] | Activity [11] | Activity [12] | Activity [13] | inhibition [14] | Activity [15] | Activity [16] | Activity [17]
COc1cc2c3cc1Oc1c(OC)c(OC)cc4c1C(Cc1ccc(Cl)c(c1)Oc1ccc(cc1)CC3N(C)CC2)N(C)CC4 (mixture of isomers) | 4.8 µM | Toxic | Toxic |  |  |  |  |  |  |  |  |  |  |  |  |  | 
COc1cc2c3cc1Oc1c(OC)c(OC)cc4c1C(Cc1ccc(OC(F)(F)F)c(c1)Oc1ccc(cc1)CC3N(C)CC2)N(C)CC4 (racemic; form 2) |  |  |  | Active | inactive | Active | inactive | Active | Active | inactive | inactive | inactive | Active | Active | inactive |  | 
COc1cc2c3cc1Oc1c(OC)c(OC)cc4c1C(Cc1cc(cs1)Oc1ccc(cc1)CC3N(C)CC2)N(C)CC4 (racemic; form 1) |  |  |  | Active | inactive | Active | inactive | Active | Active | inactive | inactive | inactive |  | Active | inactive | Active | Active
